Results: ChEMBL document CHEMBL3351590, “8-Methyltryptanthrin-induced differentiation of P19CL6 embryonal carcinoma cells into spontaneously beating cardiomyocyte-like cells” (2014)
Active and inactive are the calls of the source. The calls are words filed in the database; no cut-off is given here.

How the values were obtained:
P19CL6 [1] = test: Effect on HCN4 gene expression in C3H/He mouse P19CL6 cells at 1 uM by RT-PCR analysis; assay type: functional, cell-based
Outline: (§1)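 P19CL6 cells are cultured in α-MEM with 10% FBS, with compound (final DMSO ≤0.1%) renewed every 48 h. Total RNA is taken on day 10 and/or 18 and reverse-transcribed with random primers. Real-time PCR: 95 °C 10 min, then 40 cycles of 95 °C 15 s and 60 °C 1 min. Expression is normalized to G3PDH and given as a ratio to day 0.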

[2] = Induction of differentiation of C3H/He mouse P19CL6 cells assessed as number of beating aggregates at 1 uM on day 18 by phase contrast microscopic analysis; assay type: functional
Outline: (§2)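 Cells are seeded at 2.0 × 10^4 per 35 mm dish in α-MEM with 10% FBS, penicillin and streptomycin, plus compound (final DMSO ≤0.1%), with medium changed every 48 h. Aggregates and beating aggregates are counted every 2 days by phase-contrast microscopy in five ×100 fields (total 8.8 mm2), up to day 18. Mean ± SEM, n = 7.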

[3] = Induction of GJA5 gene expression in C3H/He mouse P19CL6 cells at 1 uM on day 10 by RT-PCR analysis relative to control; assay type: functional; outline: as §1
P19CL6 [4] = test: Induction of alpha-MHC gene expression in C3H/He mouse P19CL6 cells at 1 uM by RT-PCR analysis; assay type: functional, cell-based; settings: TDE = time-dependent effect
Outline: (§3)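 Cardiac gene qPCR (α-MHC, GATA4, BMP2) in P19CL6 cells kept in α-MEM/10% FBS with agent, medium renewed at 48 h intervals. RNA is harvested on days 10 and 18 and reverse-transcribed with random primers. PCR runs 40 cycles (95 °C 15 s, 60 °C 1 min). Values are normalized to G3PDH, expressed relative to day 0, as mean ± SEM, n = 4.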

P19CL6 [5] = test: Induction of differentiation of C3H/He mouse P19CL6 cells assessed as aggregate formation on day 10 by phase contrast microscopic analysis; assay type: functional, cell-based; outline: as §2
[6] = Induction of GATA4 gene expression in C3H/He mouse P19CL6 cells at 1 uM measured on day 10 and 18 by RT-PCR analysis relative to control; assay type: functional; outline: as §3
[7] = Induction of alpha-MHC gene expression in C3H/He mouse P19CL6 cells at 1 uM measured on day 10 and 18 by RT-PCR analysis relative to control; assay type: functional; outline: as §3
P19CL6 [8] = test: Induction of Cav1.2 gene expression in C3H/He mouse P19CL6 cells at 1 uM by RT-PCR analysis; assay type: functional, cell-based; settings: TDE = time-dependent effect; outline: as §1
P19CL6 [9] = test: Induction of differentiation of C3H/He mouse P19CL6 cells assessed as beating aggregate formation on day 10 by phase contrast microscopic analysis; assay type: functional, cell-based; outline: as §2
[10] = Induction of GJA5 gene expression in C3H/He mouse P19CL6 cells at 1 uM on day 18 by RT-PCR analysis relative to control; assay type: functional; outline: as §1
[11] = Increase in area of beating aggregates in C3H/He mouse P19CL6 cells on day 18 by phase contrast microscopic analysis (reference value: 0.5 +/- 0.3 /mm2); assay type: functional
[12] = Decrease in Cav3.1 gene expression in C3H/He mouse P19CL6 cells at 1 uM on day 10 by RT-PCR analysis relative to control; assay type: functional, cell-based; outline: as §1
P19CL6 [13] = test: Induction of BMP2 gene expression in C3H/He mouse P19CL6 cells at 1 uM by RT-PCR analysis; assay type: functional, cell-based; settings: TDE = time-dependent effect; outline: as §3
[14] = Induction of differentiation of C3H/He mouse P19CL6 cells assessed as beating rate of cardiomyocyte-like cells at 1 uM on day 18 (reference value: 45.2 +/- 4.2 bpm); assay type: functional
P19CL6 [15] = test: Induction of GATA4 gene expression in C3H/He mouse P19CL6 cells at 1 uM by RT-PCR analysis; assay type: functional, cell-based; settings: TDE = time-dependent effect; outline: as §3
P19CL6 [16] = test: Induction of differentiation of C3H/He mouse P19CL6 cells assessed as beating aggregate formation at 0.1 to 1 uM on day 18 by phase contrast microscopic analysis; assay type: functional, cell-based; outline: as §2
P19CL6 [17] = test: Effect on GJA4 gene expression in C3H/He mouse P19CL6 cells at 1 uM by RT-PCR analysis; assay type: functional, cell-based; outline: as §1
P19CL6 [18] = test: Effect on GJC1 gene expression in C3H/He mouse P19CL6 cells at 1 uM by RT-PCR analysis; assay type: functional, cell-based; outline: as §1
P19CL6 [19] = test: Effect on GJB1 gene expression in C3H/He mouse P19CL6 cells at 1 uM by RT-PCR analysis; assay type: functional, cell-based; outline: as §1
P19CL6 [20] = test: Induction of Cav3.1 gene expression in C3H/He mouse P19CL6 cells at 1 uM on day 18 by RT-PCR analysis; assay type: functional, cell-based; outline: as §1
P19CL6 [21] = test: Effect on HCN2 gene expression in C3H/He mouse P19CL6 cells at 1 uM by RT-PCR analysis; assay type: functional, cell-based; outline: as §1
P19CL6 [22] = test: Induction of differentiation of C3H/He mouse P19CL6 cells assessed as aggregate formation at 0.1 to 1 uM on day 18 by phase contrast microscopic analysis; assay type: functional, cell-based; outline: as §2
[23] = Induction of Cav1.2 gene expression in C3H/He mouse P19CL6 cells at 1 uM on day 18 by RT-PCR analysis relative to control; assay type: functional; outline: as §1
[24] = Induction of BMP2 gene expression in C3H/He mouse P19CL6 cells at 1 uM measured on day 10 and 18 by RT-PCR analysis relative to control; assay type: functional; outline: as §3
[25] = Induction of GJA1 gene expression in C3H/He mouse P19CL6 cells at 1 uM on day 18 by RT-PCR analysis relative to control; assay type: functional; outline: as §1
[26] = Induction of differentiation of C3H/He mouse P19CL6 cells assessed as number of aggregates at 1 uM on day 18 by phase contrast microscopic analysis (reference value: 38.2 +/- 8.4/mm2); assay type: functional; outline: as §2
P19CL6 [27] = test: Induction of differentiation of C3H/He mouse P19CL6 cells assessed as beating aggregate formation at 0.1 to 1 uM using compound dissolved in 0.03% DMSO by phase contrast microscopic analysis; assay type: functional, cell-based; outline: as §2
P19CL6 [28] = test: Induction of Cav1.2 gene expression in C3H/He mouse P19CL6 cells on day 10 and 18 by RT-PCR analysis; assay type: functional, cell-based; outline: as §1
[29] = Induction of Cav1.2 gene expression in C3H/He mouse P19CL6 cells at 1 uM on day 10 by RT-PCR analysis relative to control; assay type: functional; outline: as §1
[30] = Decrease in Cav1.3 gene expression in C3H/He mouse P19CL6 cells at 1 uM on day 10 and day 18 by RT-PCR analysis; assay type: functional, cell-based; outline: as §1
P19CL6 [31] = test: Effect on Cav3.2 gene expression in C3H/He mouse P19CL6 cells at 1 uM by RT-PCR analysis; assay type: functional, cell-based; outline: as §1
P19CL6 [32] = test: Induction of BMP2 gene expression in C3H/He mouse P19CL6 cells at 1 uM measured on day 10 and 18 by RT-PCR analysis; assay type: functional, cell-based; outline: as §3
P19CL6 [33] = test: Induction of alpha-MHC gene expression in C3H/He mouse P19CL6 cells at 1 uM measured on day 10 and 18 by RT-PCR analysis; assay type: functional, cell-based; outline: as §3
P19CL6 [34] = test: Induction of differentiation of C3H/He mouse P19CL6 cells assessed as beating aggregate formation at 0.1 to 1 uM on day 10 by phase contrast microscopic analysis; assay type: functional, cell-based; outline: as §2
P19CL6 [35] = test: Induction of GATA4 gene expression in C3H/He mouse P19CL6 cells at 1 uM measured on day 10 and 18 by RT-PCR analysis; assay type: functional, cell-based; outline: as §3
P19CL6 [36] = test: Induction of differentiation of C3H/He mouse P19CL6 cells assessed as aggregate formation at 0.1 to 1 uM on day 10 by phase contrast microscopic analysis; assay type: functional, cell-based; outline: as §2
P19CL6 [37] = test: Induction of Cav1.2 gene expression in C3H/He mouse P19CL6 cells; assay type: functional, cell-based; outline: as §1

## Cc1ccc2c(c1)C(=O)c1nc3ccccc3c(=O)n1-2
P19CL6 [1]
  Activity: inactive
[2]
  Activity: 33.7 /mm2
[3]
  fold change (FC): 17.44
P19CL6 [4]
  Activity: tde
P19CL6 [5]
  Activity: Dose-dependent effect
[6]
  fold change (FC): 30.3
[7]
  fold change (FC): 1130.1
P19CL6 [8]
  Activity: tde
P19CL6 [9]
  Activity: Dose-dependent effect
[10]
  fold change (FC): 7.06
[11]
  Activity: 2.7 mm2
[12]
  fold change (FC): 0.21
P19CL6 [13]
  Activity: tde
[14]
  Activity: 52.1 bpm
P19CL6 [15]
  Activity: tde
P19CL6 [16]
  Activity: Active
P19CL6 [17]
  Activity: inactive
P19CL6 [18]
  Activity: inactive
P19CL6 [19]
  Activity: inactive
P19CL6 [20]
  Activity: Active
P19CL6 [21]
  Activity: inactive
P19CL6 [22]
  Activity: Active
[23]
  fold change (FC): 3.38
[24]
  fold change (FC): 84.4
[25]
  fold change (FC): 1.38
[26]
  Activity: 47.3 /mm2
P19CL6 [27]
  Activity: Active
P19CL6 [28]
  Activity: Dose-dependent effect
[29]
  fold change (FC): 1.9
[30]
  inhibition: Active
P19CL6 [31]
  Activity: inactive

## O=C1c2ccccc2-n2c1nc1ccccc1c2=O
P19CL6 [32]
  Activity: inactive
P19CL6 [33]
  Activity: inactive
P19CL6 [34]
  Activity: inactive
P19CL6 [35]
  Activity: inactive
P19CL6 [36]
  Activity: inactive
P19CL6 [37]
  Activity: inactive

## CCCc1ccc2c(c1)C(=O)c1nc3ccccc3c(=O)n1-2
P19CL6 [34]
  Activity: inactive
P19CL6 [36]
  Activity: inactive
P19CL6 [37]
  Activity: inactive

## CCc1ccc2c(c1)C(=O)c1nc3ccccc3c(=O)n1-2
P19CL6 [34]
  Activity: inactive
P19CL6 [36]
  Activity: inactive
P19CL6 [37]
  Activity: inactive
